Source: ChEMBL document CHEMBL1799942, “Design, synthesis and antifungal activities of novel 1,2,4-triazole derivatives” (2011)
In brackets after ≈: the same amount, converted by molar mass.

Tests used:
Type in all cases: functional
[1] = Antifungal activity against Fonsecaea compacta by micro-broth dilution method
Procedure, shortened: (§1)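 Broth microdilution following the NCCLS yeast reference method (M27-A2), run on clinical isolates of filamentous fungi. Compounds were dissolved in DMSO, serially diluted in growth medium, inoculated and incubated at 35 °C. Growth was read at 7 days. MIC80 is the first well with about 80% less growth than the drug-free well.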

Candida parapsilosis = experiment: Antifungal activity against Candida parapsilosis ATCC 0306392 by micro-broth dilution method; settings: Lodderomyces parapsilosis
Procedure, shortened: (§2)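 Micro-broth dilution per NCCLS M27-A2. The C. parapsilosis strain is the ATCC 0306392 quality-control standard tested in each assay; the C. tropicalis strain is a clinical isolate. Compounds were in DMSO, serially diluted in growth medium, inoculated and incubated at 35 °C. MIC80 is the first well with about 80% growth reduction relative to the drug-free well.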

Nannizzia gypsea = experiment: Antifungal activity against Microsporum gypseum after 7 days by micro-broth dilution method; settings: 168 h; procedure, shortened: as §1
Aspergillus fumigatus = experiment: Antifungal activity against Aspergillus fumigatus after 7 days by micro-broth dilution method; settings: 168 h; procedure, shortened: as §1
Cryptococcus neoformans = experiment: Antifungal activity against Cryptococcus neoformans ATCC BLS108 after 72 hrs by micro-broth dilution method; settings: ATCC BLS108, 72 h
Procedure, shortened: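 NCCLS M27-A2 microdilution on the ATCC BLS108 quality-control strain, tested in every assay. Compounds were taken up in DMSO, serially diluted in growth medium, inoculated and incubated at 35 °C. Growth was scored at 72 h. MIC80 is the first well with about 80% lower growth than the drug-free control well.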

Candida albicans = experiment: Antifungal activity against Candida albicans ATCC Y0109 after 24 hrs by micro-broth dilution method; settings: ATCC Y0109, 24 h
Procedure, shortened: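 Micro-broth dilution per NCCLS M27-A2 on the quality-control standard strain ATCC Y0109, included in each assay. Compounds were dissolved in DMSO, serially diluted in growth medium, inoculated and incubated at 35 °C, with growth read at 24 h. MIC80 is the first well showing roughly 80% growth reduction versus the drug-free well.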

Trichophyton rubrum = experiment: Antifungal activity against Trichophyton rubrum after 7 days by micro-broth dilution method; settings: 168 h; procedure, shortened: as §1
Candida tropicalis = experiment: Antifungal activity against Candida tropicalis by micro-broth dilution method; procedure, shortened: as §2

Row | MIC80 [1] [µg/mL] | MIC80 (Candida parapsilosis) [µg/mL] | MIC80 (Nannizzia gypsea) [µg/mL] | MIC80 (Aspergillus fumigatus) [µg/mL] | MIC80 (Cryptococcus neoformans) [µg/mL] | MIC80 (Candida albicans) [µg/mL] | MIC80 (Trichophyton rubrum) [µg/mL] | MIC80 (Candida tropicalis) [µg/mL] | SMILES
1 | 0.0156 (≈ 0.0286 µM) | 0.0039 (≈ 0.00716 µM) | 0.0039 (≈ 0.00716 µM) | 1 (≈ 1.84 µM) | 0.0156 (≈ 0.0286 µM) | 64 (≈ 117 µM) | 0.0039 (≈ 0.00716 µM) | 0.0039 (≈ 0.00716 µM) | O=C(Nc1ccc(N2CCN(CC(O)(Cn3cncn3)c3ccc(F)cc3F)CC2)c(F)c1)C(F)(F)Cl (racemic)
2 | 0.25 (≈ 0.473 µM) | 0.0039 (≈ 0.00738 µM) | > 64 | 1 (≈ 1.89 µM) | 0.0625 (≈ 0.118 µM) | 0.0156 (≈ 0.0295 µM) | 0.0156 (≈ 0.0295 µM) | 0.0039 (≈ 0.00738 µM) | O=C(Nc1ccc(N2CCN(CC(O)(Cn3cncn3)c3ccc(F)cc3F)CC2)c(F)c1)C(F)(F)F (racemic)
3 | 1 (≈ 2.05 µM) | 0.0625 (≈ 0.128 µM) | 0.25 (≈ 0.512 µM) | 4 (≈ 8.19 µM) | 1 (≈ 2.05 µM) | 0.0625 (≈ 0.128 µM) | 0.0625 (≈ 0.128 µM) | 0.0625 (≈ 0.128 µM) | CCC(=O)Nc1ccc(N2CCN(CC(O)(Cn3cncn3)c3ccc(F)cc3F)CC2)c(F)c1 (racemic)
4 | 0.25 (≈ 0.497 µM) | 0.0156 (≈ 0.031 µM) | 0.0156 (≈ 0.031 µM) | 1 (≈ 1.99 µM) | 0.25 (≈ 0.497 µM) | 0.0156 (≈ 0.031 µM) | 0.0156 (≈ 0.031 µM) | 0.0156 (≈ 0.031 µM) | CCCC(=O)Nc1ccc(N2CCN(CC(O)(Cn3cncn3)c3ccc(F)cc3F)CC2)c(F)c1 (racemic)
5 | 1 (≈ 1.99 µM) | 0.25 (≈ 0.497 µM) | 0.0625 (≈ 0.124 µM) | > 64 | 16 (≈ 31.8 µM) | 0.0625 (≈ 0.124 µM) | 0.0625 (≈ 0.124 µM) | 4 (≈ 7.96 µM) | CC(C)C(=O)Nc1ccc(N2CCN(CC(O)(Cn3cncn3)c3ccc(F)cc3F)CC2)c(F)c1 (racemic)
6 | 1 (≈ 1.94 µM) | 0.25 (≈ 0.484 µM) | 0.25 (≈ 0.484 µM) | 1 (≈ 1.94 µM) | 1 (≈ 1.94 µM) | 0.0156 (≈ 0.0302 µM) | 0.25 (≈ 0.484 µM) | 0.25 (≈ 0.484 µM) | CCCCC(=O)Nc1ccc(N2CCN(CC(O)(Cn3cncn3)c3ccc(F)cc3F)CC2)c(F)c1 (racemic)
7 | 0.0625 (≈ 0.121 µM) | 0.0156 (≈ 0.0302 µM) | 0.0156 (≈ 0.0302 µM) | 64 (≈ 124 µM) | 0.25 (≈ 0.484 µM) | 0.0156 (≈ 0.0302 µM) | 0.0156 (≈ 0.0302 µM) | 0.0156 (≈ 0.0302 µM) | CC(C)(C)C(=O)Nc1ccc(N2CCN(CC(O)(Cn3cncn3)c3ccc(F)cc3F)CC2)c(F)c1 (racemic)
8 | 0.25 (≈ 0.471 µM) | 0.25 (≈ 0.471 µM) | 0.25 (≈ 0.471 µM) | 1 (≈ 1.88 µM) | 0.0625 (≈ 0.118 µM) | 0.0039 (≈ 0.00735 µM) | 0.0156 (≈ 0.0294 µM) | 0.0625 (≈ 0.118 µM) | CCCCCC(=O)Nc1ccc(N2CCN(CC(O)(Cn3cncn3)c3ccc(F)cc3F)CC2)c(F)c1 (racemic)
9 | 0.25 (≈ 0.459 µM) | 0.0625 (≈ 0.115 µM) | 0.0625 (≈ 0.115 µM) | 1 (≈ 1.84 µM) | 0.0625 (≈ 0.115 µM) | 0.00097 (≈ 0.00178 µM) | 0.0156 (≈ 0.0286 µM) | 0.0625 (≈ 0.115 µM) | CCCCCCC(=O)Nc1ccc(N2CCN(CC(O)(Cn3cncn3)c3ccc(F)cc3F)CC2)c(F)c1 (racemic)
10 | 0.25 (≈ 0.448 µM) | 0.0625 (≈ 0.112 µM) | 0.0625 (≈ 0.112 µM) | 1 (≈ 1.79 µM) | 0.25 (≈ 0.448 µM) | 0.0625 (≈ 0.112 µM) | 0.0039 (≈ 0.00698 µM) | 0.0625 (≈ 0.112 µM) | CCCCCCCC(=O)Nc1ccc(N2CCN(CC(O)(Cn3cncn3)c3ccc(F)cc3F)CC2)c(F)c1 (racemic)
11 | 0.0625 (≈ 0.114 µM) | 0.0625 (≈ 0.114 µM) | 0.0156 (≈ 0.0283 µM) | 64 (≈ 116 µM) | 1 (≈ 1.82 µM) | 0.0156 (≈ 0.0283 µM) | 0.0039 (≈ 0.00708 µM) | 0.0625 (≈ 0.114 µM) | O=C(Cc1ccccc1)Nc1ccc(N2CCN(CC(O)(Cn3cncn3)c3ccc(F)cc3F)CC2)c(F)c1 (racemic)
12 | 0.0625 (≈ 0.127 µM) | 0.0156 (≈ 0.0318 µM) | 0.0625 (≈ 0.127 µM) | 4 (≈ 8.15 µM) | 0.25 (≈ 0.509 µM) | 0.0039 (≈ 0.00794 µM) | 0.0625 (≈ 0.127 µM) | 0.0156 (≈ 0.0318 µM) | O=C(CCl)Nc1ccc(N2CCN(CC(O)(Cn3cncn3)c3ccc(F)cc3F)CC2)cc1 (racemic)
13 | 0.0625 (≈ 0.119 µM) | 0.0039 (≈ 0.0074 µM) | 0.0039 (≈ 0.0074 µM) | 1 (≈ 1.9 µM) | 0.0625 (≈ 0.119 µM) | 0.00097 (≈ 0.00184 µM) | 0.0156 (≈ 0.0296 µM) | 0.0039 (≈ 0.0074 µM) | O=C(Nc1ccc(N2CCN(CC(O)(Cn3cncn3)c3ccc(F)cc3F)CC2)cc1)C(F)(F)Cl (racemic)
14 | 0.0156 (≈ 0.0306 µM) | 0.0039 (≈ 0.00764 µM) | 0.0039 (≈ 0.00764 µM) | 1 (≈ 1.96 µM) | 0.0156 (≈ 0.0306 µM) | 0.00097 (≈ 0.0019 µM) | 0.0156 (≈ 0.0306 µM) | 0.00097 (≈ 0.0019 µM) | O=C(Nc1ccc(N2CCN(CC(O)(Cn3cncn3)c3ccc(F)cc3F)CC2)cc1)C(F)(F)F (racemic)
